Assay results reported in ChEMBL document CHEMBL2169813, “Cell death triggered by synthetic flavonoids in human leukemia cells is amplified by the inhibition of extracellular signal-regulated kinase signaling” (Eur J Med Chem, 2012).
Active and inactive are the calls of the source. No cut-off for these calls is given here.

Assays:
HL-60 [1] = assay: Cell cycle arrest in human HL60 cells assessed as accumulation at G1 phase at 30 uM incubated for 24 hrs by flow cytometry (reference value: 48 +/- 1.6%); format: functional
[2] = target: T1, Mitogen-activated protein kinase; ERK1/ERK2 (Homo sapiens) (UniProt P27361+P28482); assay: Induction of ERK1/2 phosphorylation in human HL60 cells after 30 mins by Western blotting; format: cell-based; conditions: HL-60
T1 sequence (P27361 whole entry, looked up): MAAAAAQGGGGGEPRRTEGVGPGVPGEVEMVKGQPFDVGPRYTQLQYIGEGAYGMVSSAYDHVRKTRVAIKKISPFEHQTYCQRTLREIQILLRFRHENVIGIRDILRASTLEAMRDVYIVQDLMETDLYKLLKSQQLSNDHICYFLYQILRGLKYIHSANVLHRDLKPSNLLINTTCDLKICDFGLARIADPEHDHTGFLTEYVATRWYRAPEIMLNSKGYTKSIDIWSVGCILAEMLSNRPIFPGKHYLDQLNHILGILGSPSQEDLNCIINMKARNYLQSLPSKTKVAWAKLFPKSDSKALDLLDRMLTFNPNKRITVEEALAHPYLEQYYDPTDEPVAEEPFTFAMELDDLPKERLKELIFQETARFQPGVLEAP
T1 sequence (P28482 whole entry, looked up): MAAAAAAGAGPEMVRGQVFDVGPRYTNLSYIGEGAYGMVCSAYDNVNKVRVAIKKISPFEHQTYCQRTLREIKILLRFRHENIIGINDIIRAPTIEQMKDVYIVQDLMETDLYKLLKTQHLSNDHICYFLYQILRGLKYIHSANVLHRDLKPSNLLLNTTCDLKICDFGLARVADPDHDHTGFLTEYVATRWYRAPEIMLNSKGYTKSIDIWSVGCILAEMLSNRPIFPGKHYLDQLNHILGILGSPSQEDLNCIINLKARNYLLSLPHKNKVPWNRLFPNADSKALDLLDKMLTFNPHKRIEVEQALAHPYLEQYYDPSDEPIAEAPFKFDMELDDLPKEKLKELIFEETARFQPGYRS
Summary of the method: (§1)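 HL-60 cells (1 × 10⁶/mL) treated with compound (10–30 µM) for various times. Where used, PD98059 (10 µM) was added 1 h beforehand. Lysates run on 10% SDS-PAGE and immunoblotted for phosphorylated ERK 1/2, JNK/SAPK or p38MAPK. Blots stripped and reprobed for the total kinase as loading control.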

HL-60 [3] = assay: Cytotoxicity against human HL60 cells after 72 hrs by MTT assay; format: functional, cell-based; conditions: HL-60, 72 h
Summary of the method: (§2)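 MTT colorimetric assay on HL-60 and HL-60/MX1 cells (RPMI 1640, 10% heat-inactivated FBS), 72 h exposure, absorbance 570 nm. IC50 obtained graphically by curve fitting. Means ± S.E. of three independent experiments, each in triplicate.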

HL-60 [4] = assay: Induction of DNA fragmentation in human HL60 cells at 30 uM incubated for 24 hrs by agarose gel electrophoresis; format: functional, cell-based
Summary of the method: (§3)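 HL-60 cells treated with the indicated concentrations. Genomic DNA extracted, run on agarose gel and visualised under UV after ethidium bromide staining, looking for internucleosomal fragmentation.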

[5] = target: T1, Mitogen-activated protein kinase; ERK1/ERK2 (Homo sapiens); assay: Induction of ERK1/2 phosphorylation in human HL60 cells after 6 hrs by Western blotting; format: cell-based; conditions: HL-60; summary of the method: as §1
HL-60 [6] = assay: Cytotoxicity against human HL60 cells at 100 uM after 72 hrs by MTT assay
HL-60 [7] = assay: Induction of procaspase-8 hydrolysis in human HL60 cells at 30 uM incubated for 24 hrs by immunoblotting method; format: functional, cell-based
Summary of the method: (§4)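 HL-60 cells (1 × 10⁶/mL) exposed to compound, harvested at 24 h. Lysed in Tris-HCl pH 7.4/Triton X-100 buffer with phosphatase and protease inhibitors, 15 min at 4 °C. Equal protein run on SDS-PAGE (7.5% PARP, 12.5% caspases) and immunoblotted on PVDF. β-Actin used as loading control.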

HL-60 [8] = assay: Increase in apoptosis in human HL60 cells assessed as hypodiploid cells level incubated for 24 hrs in presence of 10 uM MEK1/2 inhibitor PD98059 by flow cytometry (reference value: 15%); format: functional
Summary of the method: (§5)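 HL-60 cells preincubated 1 h with PD98059 (10 µM), SP600125 (10 µM) or SB203580 (2 µM), then treated with compound. Hypodiploid (apoptotic) cells quantified by flow cytometry of propidium iodide-stained nuclei. Three independent experiments, each in triplicate.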

HL-60 [9] = assay: Induction of procaspase-7 processing in human HL60 cells at 30 uM incubated for 24 hrs by immunoblotting method; format: functional, cell-based; summary of the method: as §4
HL-60 [10] = assay: Cytotoxicity against human HL60 cells assessed as cell viability after 48 hrs at 30 uM by MTT assay; format: functional; conditions: HL-60, 48 h, read-out: Activity
Summary of the method: (§6)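 HL-60 cells, quiescent (fresh) PBMC and phytohemagglutinin-activated healthy human PBMC cultured 48 h over a concentration range of compound. Proliferation measured. Means ± SE of two independent experiments, each in triplicate.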

HL-60 [11] = assay: Induction of DNA fragmentation in human HL60 cells at 10 uM incubated for 24 hrs by agarose gel electrophoresis; format: functional, cell-based; summary of the method: as §3
HL-60 [12] = assay: Induction of procaspase-6 processing in human HL60 cells at 30 uM incubated for 24 hrs by immunoblotting method; format: functional, cell-based; summary of the method: as §4
HL-60 [13] = assay: Induction of apoptosis in human HL60 cells assessed as incidence of condensed and fragmented chromatin at 30 uM incubated for 24 hrs by fluorescent microscopy; format: functional, cell-based
[14] = target: T2, MAP kinase p38 (Homo sapiens) (UniProt O15264+Q15759+Q16539+P53778); assay: Induction of p38MAPK phosphorylation in human HL60 cells after 30 mins by Western blotting; format: cell-based; conditions: HL-60; summary of the method: as §1
HL-60 [15] = assay: Cell cycle arrest in human HL60 cells assessed as accumulation at S phase at 10 uM incubated for 24 hrs by flow cytometry (reference value: 16.7 +/- 0.5%); format: functional
HL-60 [16] = assay: Induction of apoptosis in human HL60 cells assessed as hypodiploid cells level at 30 uM incubated for 24 hrs in presence of caspase inhibitor z-VAD-fmk by flow cytometry; format: functional, cell-based
Summary of the method: (§7)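 HL-60 cells given 30 µM compound for 24 h, alone or with z-VAD-fmk (100 µM), z-DEVD-fmk, z-IETD-fmk or z-LEHD-fmk (each 50 µM). Propidium iodide staining, hypodiploid cells quantified by flow cytometry. Three independent experiments, each in triplicate.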

HL-60 [17] = assay: Cell cycle arrest in human HL60 cells assessed as accumulation at G2/M phase at 30 uM incubated for 24 hrs by flow cytometry (reference value: 33.2 +/- 2.1%); format: functional
[18] = Cytotoxicity against human proliferating PBMCs assessed as cell viability after 48 hrs at 30 uM by MTT assay; format: cell-based, PBMC; conditions: read-out: Activity; summary of the method: as §6
HL-60 [19] = assay: Cell cycle arrest in human HL60 cells assessed as accumulation at G1 phase at 10 uM incubated for 24 hrs by flow cytometry (reference value: 48 +/- 1.6%); format: functional
HL-60 [20] = assay: Induction of cytochrome-c release in human HL60 cells at 30 uM incubated for 24 hrs by immunoblotting method; format: functional, cell-based
Summary of the method: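 HL-60 cells treated 24 h with 30 µM compound. Cytosolic extracts immunoblotted for cytochrome c released from mitochondria. β-Actin used as loading control.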

[21] = target: T3, c-Jun N-terminal kinase, JNK (Homo sapiens) (UniProt P45983+P53779+P45984); assay: Induction of JNK/SAPK phosphorylation in human HL60 cells after 6 hrs by Western blotting; format: cell-based; conditions: HL-60; summary of the method: as §1
HL-60 [22] = assay: Cell cycle arrest in human HL60 cells assessed as accumulation at S phase at 30 uM incubated for 24 hrs by flow cytometry (reference value: 16.7 +/- 0.5%); format: functional
HL-60 [23] = assay: Induction of apoptosis in human HL60 cells assessed as hypodiploid cells level incubated for 24 hrs in presence of 10 uM JNK/SAPK inhibitor SP600125 by flow cytometry; format: functional, cell-based; summary of the method: as §5
HL-60 [24] = assay: Induction of apoptosis in human HL60 cells assessed as hypodiploid cells level at 30 uM incubated for 24 hrs in presence of caspase-9 inhibitor z-LEHD-fmk by flow cytometry; format: functional, cell-based; summary of the method: as §7
HL-60 [25] = assay: Induction of apoptosis in human HL60 cells assessed as hypodiploid cells level incubated for 24 hrs in presence of 2 uM p38MAPK inhibitor SB203580 by flow cytometry; format: functional, cell-based; summary of the method: as §5
HL-60 [26] = assay: Cell cycle arrest in human HL60 cells assessed as accumulation at G2/M phase at 10 uM incubated for 24 hrs by flow cytometry (reference value: 33.2 +/- 2.1%); format: functional
HL-60 [27] = assay: Induction of Bid protein cleavage in human HL60 cells at 30 uM incubated for 24 hrs by Western blotting method; format: functional, cell-based; summary of the method: as §4
[28] = target: T3, c-Jun N-terminal kinase, JNK (Homo sapiens); assay: Induction of JNK/SAPK phosphorylation in human HL60 cells after 30 mins by Western blotting; format: cell-based; conditions: HL-60; summary of the method: as §1
HL-60 [29] = assay: Induction of p21'Cip1 protein expression in human HL60 cells at 30 uM incubated for 24 hrs by Western blotting method; format: functional, cell-based; summary of the method: as §4
HL-60 [30] = assay: Induction of apoptosis in human HL60 cells assessed as hypodiploid cells level at 30 uM incubated for 24 hrs in presence of caspase-8 inhibitor z-IETD-fmk by flow cytometry; format: functional, cell-based; summary of the method: as §7
HL-60 [31] = assay: Cell cycle arrest in human HL60 cells assessed as accumulation at subG1 phase at 10 uM incubated for 24 hrs by flow cytometry (reference value: 2.3 +/- 0.5%); format: functional
HL-60 [32] = assay: Induction of apoptosis in human HL60 cells assessed as hypodiploid cells level at 30 uM incubated for 24 hrs in presence of caspase-3 and -7 inhibitor z-DEVD-fmk by flow cytometry; format: functional, cell-based; summary of the method: as §7
HL-60 [33] = assay: Induction of procaspase-9 cleavage in human HL60 cells at 30 uM incubated for 24 hrs by immunoblotting method; format: functional, cell-based; summary of the method: as §4
[34] = target: T1, Mitogen-activated protein kinase; ERK1/ERK2 (Homo sapiens); assay: Induction of ERK1/2 phosphorylation in human HL60 cells after 30 mins in presence of 10 uM MEK1/2 inhibitor PD98059 by Western blotting; format: cell-based; conditions: HL-60; summary of the method: as §1
HL-60 [35] = assay: Induction of procaspase-3 processing in human HL60 cells at 30 uM incubated for 24 hrs by immunoblotting method; format: functional, cell-based; summary of the method: as §4
PBMC = assay: Induction of MLL gene cleavage in human proliferating PBMCs at 30 uM incubated for 16 hrs by inverse PCR method; format: functional, cell-based
Summary of the method: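 Peripheral blood mononuclear cells exposed to 30 µM compound for 16 h. Genomic DNA digested with Xba I and circularised. Nested inverse PCR (MF1–MR1, then MF2–MR2). Wild-type MLL removed by Pvu II digestion before PCR to reveal rearrangement products.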

HL-60 [36] = assay: Induction of caspase activation in human HL60 cells assessed as increase in PARP cleavage at 30 uM incubated for 24 hrs by immunoblotting method; format: functional, cell-based; summary of the method: as §4
HL-60 [37] = assay: Cell cycle arrest in human HL60 cells assessed as accumulation at subG1 phase at 30 uM incubated for 24 hrs by flow cytometry (reference value: 2.3 +/- 0.5%); format: functional
HL-60 [38] = assay: Induction of cyclin D1 protein expression in human HL60 cells at 30 uM incubated for 24 hrs by Western blotting method; format: functional, cell-based; summary of the method: as §4
[39] = Cytotoxicity against human HL60/MX1 cells after 72 hrs by MTT assay; format: functional, cell-based; conditions: HL60/MX1, 72 h; summary of the method: as §2
[40] = target: T2, MAP kinase p38 (Homo sapiens); assay: Induction of p38MAPK phosphorylation in human HL60 cells after 4 hrs by Western blotting; format: cell-based; conditions: HL-60; summary of the method: as §1
HL-60 [41] = assay: Induction of apoptosis in human HL60 cells assessed as changes in nuclear morphology at 30 uM incubated for 24 hrs by fluorescence microscopy (reference value: 4.9 +/- 1.0%)

## COC(=O)c1c(C)c(C)cc2c(=O)cc(-c3ccccc3C)oc12
HL-60 [1]
  Activity: 48.1%
[2]
  Activity: Active
HL-60 [3]
  IC50: 10.1 µM
HL-60 [4]
  Activity: Active
[5]
  Activity: Active
HL-60 [6]
  Activity: Active
HL-60 [7]
  Activity: Active
HL-60 [8]
  Activity: 25%
HL-60 [9]
  Activity: Active
HL-60 [10]
  viability at 30 µM: 25%
HL-60 [11]
  Activity: Active
HL-60 [12]
  Activity: Active
HL-60 [13]
  Activity: Active
[14]
  Activity: Active
HL-60 [15]
  Activity: 16.6%
HL-60 [16]
  Activity: inactive
HL-60 [17]
  Activity: 11.8%
[18]
  viability at 48 h, 30 µM: 75%
HL-60 [19]
  Activity: 53%
HL-60 [20]
  Activity: Active
[21]
  Activity: Active
HL-60 [22]
  Activity: 7.6%
HL-60 [23]
  Activity: Active
HL-60 [24]
  Activity: inactive
HL-60 [25]
  Activity: Active
HL-60 [26]
  Activity: 24.4%
HL-60 [27]
  Activity: Active
[28]
  Activity: Active
HL-60 [29]
  Activity: Active
HL-60 [30]
  Activity: inactive
HL-60 [31]
  Activity: 5.5%
HL-60 [32]
  Activity: inactive
HL-60 [33]
  Activity: Active
[34]
  Activity: inactive
HL-60 [35]
  Activity: Active
PBMC
  Activity: Active
HL-60 [36]
  Activity: Active
HL-60 [37]
  Activity: 28.5%
HL-60 [38]
  Activity: Active
[39]
  IC50: 18.9 µM
[40]
  Activity: inactive
HL-60 [41]
  Activity: 26.9%
